This is a sample that favours compounds with a hit; in the whole collection about 1.4% have one here.
Rce1 inh: yeast Ras-converting enzyme inhibition; calls only; hit rate 0.27% among 290,000; yeast membranes, quenched prenylated peptide cleavage fluorescence; AID 2563; Q03530;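 active means fall in fluorescence gain of 50% or more versus controls, with final raw signal at or below 3038400; inconclusive means same 50% fall but final raw signal above 3038400; inactive means fall in fluorescence gain under 50%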
Target sequence (Q03530 whole entry, looked up): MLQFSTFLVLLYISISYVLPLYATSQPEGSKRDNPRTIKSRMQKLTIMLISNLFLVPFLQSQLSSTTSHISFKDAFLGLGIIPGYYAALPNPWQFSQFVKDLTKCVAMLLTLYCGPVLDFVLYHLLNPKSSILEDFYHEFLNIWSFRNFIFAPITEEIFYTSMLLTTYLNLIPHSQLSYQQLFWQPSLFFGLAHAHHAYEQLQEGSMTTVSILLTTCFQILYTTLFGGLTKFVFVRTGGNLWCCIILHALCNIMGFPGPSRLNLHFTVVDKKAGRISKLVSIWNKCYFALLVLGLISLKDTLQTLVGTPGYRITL
FXIa inh 1536: factor XIa (human) inhibition; P03951; purified FXIa, Boc-Glu-Ala-Arg-AMC fluorogenic substrate; inhibition, % at 5 µM; hit rate 0.14% among 220,000;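 active means inhibition of at least 40%; inactive means inhibition below 40%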;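 further: fluorescence of freed AMC excited at 355 nm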
thrombin 1536: inhibitors of human thrombin. inhibition, % at 5 µM. hit rate 0.26% among 220,000. AID 1046. alpha-thrombin, Boc-VPR-AMC fluorogenic substrate cleavage;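 active means inhibition at or above 40%; inactive means inhibition below 40%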
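System – human alpha-thrombin protein · Reagent – Boc-VPR-AMC substrate, 15 µM final · Compound – 5 µM single dose in 0.2% DMSO · Schedule – reaction at room temperature · Technique – AMC fluorescence at 355 nm excitation and 460 nm emission · Read-out basis – % inhibition relative to enzyme controls and enzyme-free blanks · Control set – no-compound enzyme wells and no-enzyme blanks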
CTSL1 counter: counter-screen for PFM18AAP inhibitors: inhibitors of F. hepatica cathepsin L1 | recombinant F. hepatica cathepsin L1, Z-Leu-Arg-MCA fluorescence | inhibition, % at 5.96 µM | hit rate 0.49% among 300,000;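 active means inhibition above the mean of all tested compounds plus 3 SD, set per screening campaign, cut at about 17% in these data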
hK5 inh: inhibitors of human kallikrein 5 | recombinant hK5, fluorogenic AMC substrate cleavage | inhibition, % at 5 µM | hit rate 0.59% among 210,000 | AID 873;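 active means inhibition of 40% or more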
Target sequence (Q9Y337 67-293 limits assumed): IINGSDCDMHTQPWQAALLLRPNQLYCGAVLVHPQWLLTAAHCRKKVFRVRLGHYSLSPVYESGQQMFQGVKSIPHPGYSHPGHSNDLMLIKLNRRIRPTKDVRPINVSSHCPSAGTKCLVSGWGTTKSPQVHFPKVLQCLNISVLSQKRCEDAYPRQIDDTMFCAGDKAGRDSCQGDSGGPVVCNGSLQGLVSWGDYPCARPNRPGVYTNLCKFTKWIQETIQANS
FXIIa inh: factor XIIa (human) inhibition; P00748; purified FXIIa, Boc-QGR-AMC fluorogenic substrate, 2 h; inhibition, % at 5 µM; hit rate 0.3% among 220,000; AID 800; in the data active means inhibition above about 40%
A number is an active result; . = inactive; ? = inconclusive; / = no result shown; + = active, no number; ! = not confirmed by another sample.

SMILES	Rce1 inh	FXIa inh 1536	thrombin 1536	CTSL1 counter	hK5 inh	FXIIa inh
COCCN(C(=O)c1csnn1)C(C(=O)NC1CCCCC1)c1ccccc1F (stereo unspecified)	/	/	/	.	/	/
COc1ccc(S(=O)(=O)N(CC(=O)N2CCCC2)Cc2ccccc2)cc1	+	.	.	.	.	.
CC(C)c1c(C(=O)N/N=C/c2ccoc2)nnn1-c1nonc1N	.	/	/	.	/	/
Cn1c(SCc2ccc(C#N)cc2)nnc1-c1ccncc1	.	/	/	.	/	/
COc1ccc(NS(=O)(=O)c2ccc3c(c2)n(C)c(=O)n3C)cc1	.	.	.	.	.	.
C=CCn1c(SCc2ccc(C#N)cc2)nnc1-c1ccc(C)cc1	+	.	.	.	.	.
COCCNC(=S)NN=C1CCCCCC1	.	.	47	/	41	54
O=C1C(N2CCOCC2)=C(n2nnc3ccccc32)C(=O)c2ccccc21	.	.	.	81	.	.
CCCn1cc(C(CC(=O)O)C(=O)O)c2ccccc21 (stereo unspecified)	.	.	.	17	.	.
O=C(CNC(=O)c1ccc(Cl)cc1Cl)OCC(=O)N1CCN(c2ccccc2)CC1	.	/	/	/	/	/
COc1ccc(F)cc1Cn1nc(C(=O)O)c2ccccc2c1=O	.	/	/	.	/	/
N=c1c2c(ncn1CCN1CCOCC1)Oc1ccc3ccccc3c1C2c1ccccc1 (stereo unspecified)	.	.	.	.	.	.
O=C(COc1ccccc1)N1CCN(S(=O)(=O)c2cccs2)CC1	.	.	.	19	.	.
O=C(CCN1C(=O)[C@@H]2Cc3ccccc3CN2C1=O)NCc1ccccc1Cl	.	/	/	.	/	/
CC(C)OC(=O)c1c(N)n(CCCN2CCOCC2)c2nc3ccccc3nc12	+	.	.	.	.	.
O=C(Nc1ccccc1F)C1CCCN1S(=O)(=O)c1cccc2nsnc12 (stereo unspecified)	.	/	/	.	/	/
Cc1cc(C(=O)NNC(=S)NC2CCCCC2)cs1	/	/	/	.	/	/
O=C1NC(=O)C2(COC(c3ccncc3)OC2)S1 (stereo unspecified)	.	.	.	.	.	.
Cc1c(Cl)cnc(NC(=O)COC(=O)CCC(=O)c2cccs2)c1Cl	.	.	55	/	.	.
Cc1ccc(CSc2ncnc3c2cnn3-c2ccc(C)cc2)cc1	.	.	.	.	45.0	41.4
C=C(C)c1cccc(C(C)(C)NC(=O)Nc2ccc(OC)cc2)c1	.	.	.	.	.	.
CC(=O)C1=C(c2ccccc2)NC(=O)NC1c1ccccc1OCC(=O)NCc1ccccc1 (stereo unspecified)	.	.	.	.	.	.
O=C(CSc1nccc(=O)[nH]1)c1cc2ccccc2o1	.	.	.	.	46.4	.
Cc1occc1C(=O)Nc1cc(C(F)(F)F)ccc1Cl	.	.	50.4	.	.	.
Cc1c(Cl)cnc(NC(=O)COC(=O)c2ccc([N+](=O)[O-])s2)c1Cl	.	.	.	59	.	.
SMILES	Rce1 inh	FXIa inh 1536	thrombin 1536	CTSL1 counter	hK5 inh	FXIIa inh
CN(C)CCCNc1ncnc2sc(-c3ccccc3)cc12	.	.	95	.	.	.
COc1ccc(OC)c2sc(N(CCCN(C)C)C(=O)CCS(=O)(=O)c3ccccc3)nc12	.	/	/	37	/	/
O=C1CN(CC(=O)NC2CCCc3ccccc32)CCN1 (stereo unspecified)	.	/	/	.	/	/
CC1CCCC/C1=N\NS(=O)(=O)c1ccc(Br)cc1 (stereo unspecified)	.	.	.	.	.	.
COC(C(=O)Nc1ccnn1C1CCN(Cc2ccccn2)CC1)c1ccccc1 (stereo unspecified)	/	/	/	.	/	/
CCn1c(SCC(=O)c2ccc3c(c2)OCCO3)nnc1-c1ccco1	.	.	.	17	.	.
O=S(=O)(Nc1ccccc1)c1ccc(-c2csnn2)cc1	.	.	.	.	.	43.4
CCCN1Cc2cccc(C(=O)NCc3ccc4c(c3)OCO4)c2C1=O	.	.	.	.	.	.
Cc1nc(SCc2cccnc2)[nH]c(=O)c1C	.	/	/	.	/	/
CCCCNC(=S)N/N=C/C1=CCC2CC1C2(C)C (stereo unspecified)	.	.	.	.	.	.
CCN(CC)CCN(C(=O)c1ccc2ccccc2c1)c1nc2cc3c(cc2s1)OCO3	+	/	/	.	/	/
O=C(COC(=O)C1CCN(c2ccc(C(F)(F)F)cn2)CC1)c1ccc(Cl)cc1	.	/	/	.	/	/
CC1CCN(S(=O)(=O)c2ccc3c(c2)c(=O)c(C(=O)NCc2ccco2)cn3C)CC1	.	.	.	.	.	.
Cc1ccc(NC(=O)C2CCCN(S(=O)(=O)c3cnc[nH]3)C2)cc1F (stereo unspecified)	/	.	.	.	71.2	.
O=C(NNC(=O)c1ccncc1)Nc1ccc([N+](=O)[O-])cc1	.	.	.	.	.	.
CC1(C)C2CC=C(/C=N/NC(=S)Nc3cccnc3)C1C2 (stereo unspecified)	.	.	.	.	.	.
N#Cc1c2ccccc2nc2ccccc12	.	.	.	.	.	.
O=C(NCc1ccco1)c1c[nH]c2ccc(S(=O)(=O)N3CCOCC3)cc2c1=O	/	.	74	/	.	.
O=C(COC(=O)CNC(=O)c1ccc(Cl)cc1Cl)Nc1ccc(N2CCOCC2)cc1	.	.	.	17	.	.
COC(=O)CS(=O)(=O)c1nnc([C@H](Cc2ccccc2)NC(=O)OC(C)(C)C)o1	.	.	.	24	.	42
Nc1ncnc(NC2CCS(=O)(=O)C2)c1[N+](=O)[O-] (stereo unspecified)	.	.	.	49	.	.
COc1ccccc1NC(=O)CCS(=O)(=O)c1ccccc1	.	.	52	.	.	.
COCCNC(=O)CSc1nc2ccc(N3CCOCC3)cc2c(=O)n1Cc1ccc(OC)cc1	.	.	.	.	103.1	.
O=C(COc1ccccc1C(=O)O)Nc1ccc(SC(F)F)cc1	.	.	48	.	/	.
Cc1ccc(-c2nc(Nc3ccc(N4CCOCC4)cc3)c3ccccc3n2)cc1	+	.	.	.	.	.
SMILES	Rce1 inh	FXIa inh 1536	thrombin 1536	CTSL1 counter	hK5 inh	FXIIa inh
Cn1nc(C(=O)N2CCN(c3ccccc3F)CC2)c2c1-c1ccccc1S(=O)(=O)C2	.	/	/	.	/	/
O=S(=O)(NC1CCCCC1)c1ccc(Cl)nc1	.	.	.	.	.	.
COc1ccccc1NC(=S)N(CCc1ccc(OC)c(OC)c1)Cc1ccccn1	.	.	.	17.6	.	.
CC1=C/C(=N\NC(=S)Nc2cccnc2)CC(C)(C)C1	.	40.4	.	/	.	.
C=C(C)c1cccc(C(C)(C)NC(=O)Nc2ccc(C(C)=O)cc2)c1	.	.	.	.	72	.
COCC(=O)Nc1c(C(=O)Nc2ccc3c(c2)OCO3)oc2ccccc12	.	/	/	.	/	/
Cc1cccc(CS(=O)(=O)c2nnc([C@H](Cc3ccccc3)NC(=O)OC(C)(C)C)o2)c1	.	.	.	31	.	.
Cn1nccc1C(=O)N1CCc2c([nH]c3ccccc23)C1c1ccc(F)cc1 (stereo unspecified)	.	.	.	.	.	.
COC(=O)C(NC(=O)c1ccco1)(Nc1nc(C)cs1)C(F)(F)F (stereo unspecified)	.	.	.	.	.	54
CC(=O)N1C(=O)/C(=C2\SC(=S)N(c3c(C)n(C)n(-c4ccccc4)c3=O)C2=O)c2ccccc21	.	.	50	.	.	.
